In ChEMBL document CHEMBL3877339, “Efficient Semisynthesis of (-)-Pseudoirroratin A from (-)-Flexicaulin A and Assessment of Their Antitumor Activities” (ACS Med Chem Lett, 2017):
Calls of active or inactive are those of the source. The calls are words filed in the database; no cut-off is given here.

Tests used:
[1] = (§1) Cytotoxicity against human HCT116 cells assessed as reduction in cell viability after 48 hrs by MTT assay; assay type: functional, cell-based; conditions: HCT-116, 48 h
Summary of the method: (§2)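 MTT viability assay over a compound concentration series in colorectal carcinoma cells; IC50 taken from dose–response curves. Mean ± SD of three separate experiments.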

HCT-116 [2] = assay: as §1; assay type: functional, cell-based; summary of the method: as §2
[3] = (§3) Cytotoxicity against human HT-29 cells assessed as reduction in cell viability after 48 hrs by MTT assay; assay type: functional, cell-based; conditions: HT-29, 48 h; summary of the method: as §2
HT-29 = assay: as §3; assay type: functional, cell-based; summary of the method: as §2
HCT-116 [4] = assay: Antiproliferative activity against human HCT116 cells at 2.5 ug/ml by light microscopic method; assay type: functional, cell-based
Summary of the method: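 HCT-116 cells grown at relatively high density, untreated or compound-treated, then viewed by light microscopy at 10× magnification.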

Mus musculus = assay: Toxicity in BALB/c mouse xenografted with human HCT116 cells assessed as change in body weight at 20 mg/kg, ip administered every other day for 14 days; assay type: organism-based, HCT-116; conditions: in vivo, 336 h
HCT-116 [5] = assay: Induction of apoptosis in human HCT116 cells assessed as late apoptotic cells at 0.5 ug/ml after 48 hrs by Annexin V-FITC/propidium iodide staining based flow cytometry (reference value: 3.6%); assay type: functional
HCT-116 [6] = assay: Induction of apoptosis in human HCT116 cells assessed as early apoptotic cells at 0.5 ug/ml after 48 hrs by Annexin V-FITC/propidium iodide staining based flow cytometry (reference value: 3.7%); assay type: functional
HCT-116 [7] = assay: Induction of apoptosis in human HCT116 cells assessed as necrotic cells at 0.5 ug/ml after 48 hrs by Annexin V-FITC/propidium iodide staining based flow cytometry (reference value: 1.3%); assay type: functional
HCT-116 [8] = assay: Induction of apoptosis in human HCT116 cells assessed as early apoptotic cells at 1 ug/ml after 48 hrs by Annexin V-FITC/propidium iodide staining based flow cytometry (reference value: 3.7%); assay type: functional
HCT-116 [9] = assay: Induction of apoptosis in human HCT116 cells assessed as late apoptotic cells at 1 ug/ml after 48 hrs by Annexin V-FITC/propidium iodide staining based flow cytometry (reference value: 3.6%); assay type: functional
HCT-116 [10] = assay: Induction of apoptosis in human HCT116 cells assessed as necrotic cells at 1 ug/ml after 48 hrs by Annexin V-FITC/propidium iodide staining based flow cytometry (reference value: 1.3%); assay type: functional
HCT-116 [11] = assay: Induction of apoptosis in human HCT116 cells assessed as early apoptotic cells at 2 ug/ml after 48 hrs by Annexin V-FITC/propidium iodide staining based flow cytometry (reference value: 3.7%); assay type: functional
HCT-116 [12] = assay: Induction of apoptosis in human HCT116 cells assessed as late apoptotic cells at 2 ug/ml after 48 hrs by Annexin V-FITC/propidium iodide staining based flow cytometry (reference value: 3.6%); assay type: functional
HCT-116 [13] = assay: Induction of apoptosis in human HCT116 cells assessed as necrotic cells at 2 ug/ml after 48 hrs by Annexin V-FITC/propidium iodide staining based flow cytometry (reference value: 1.3%); assay type: functional
HCT-116 [14] = assay: Induction of apoptosis in human HCT116 cells assessed as early apoptotic cells at 5 ug/ml after 48 hrs by Annexin V-FITC/propidium iodide staining based flow cytometry (reference value: 3.7%); assay type: functional
HCT-116 [15] = assay: Induction of apoptosis in human HCT116 cells assessed as late apoptotic cells at 5 ug/ml after 48 hrs by Annexin V-FITC/propidium iodide staining based flow cytometry (reference value: 3.6%); assay type: functional
HCT-116 [16] = assay: Induction of apoptosis in human HCT116 cells assessed as necrotic cells at 5 ug/ml after 48 hrs by Annexin V-FITC/propidium iodide staining based flow cytometry (reference value: 1.3%); assay type: functional
HCT-116 [17] = assay: Induction of apoptosis in human HCT116 cells assessed as early apoptotic cells at 10 ug/ml after 48 hrs by Annexin V-FITC/propidium iodide staining based flow cytometry (reference value: 3.7%); assay type: functional
HCT-116 [18] = assay: Induction of apoptosis in human HCT116 cells assessed as late apoptotic cells at 10 ug/ml after 48 hrs by Annexin V-FITC/propidium iodide staining based flow cytometry (reference value: 3.6%); assay type: functional
HCT-116 [19] = assay: Induction of apoptosis in human HCT116 cells assessed as necrotic cells at 10 ug/ml after 48 hrs by Annexin V-FITC/propidium iodide staining based flow cytometry (reference value: 1.3%); assay type: functional
HCT-116 [20] = assay: Induction of apoptosis in human HCT116 cells after 48 hrs by Annexin V-FITC/propidium iodide staining based flow cytometry; assay type: functional, cell-based
HCT-116 [21] = assay: Induction of apoptosis in human HCT116 cells cytoplasmic extract assessed as increase in cleaved caspase-3 expression at 0.3125 to 2.5 ug/ml after 48 hrs by Western blot method; assay type: functional, cell-based
Summary of the method: (§4)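 HCT-116 cells treated at 0–2.5 μg/mL, then split into cytoplasmic and nuclear extracts for Western blotting. The cytoplasmic fraction was probed for cleaved PARP, cleaved caspase-3, phospho-ERK and survivin, with α-tubulin as loading control. The nuclear fraction was probed for HDAC1, with histone H3 as loading control.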

HCT-116 [22] = assay: Induction of apoptosis in human HCT116 cells cytoplasmic extract assessed as increase in cleaved PARP expression at 0.3125 to 2.5 ug/ml after 48 hrs by Western blot method; assay type: functional, cell-based; summary of the method: as §4
HCT-116 [23] = assay: Induction of apoptosis in human HCT116 cells cytoplasmic extract assessed as decrease in survivin expression at 0.3125 to 2.5 ug/ml after 48 hrs by Western blot method; assay type: functional, cell-based; summary of the method: as §4
HCT-116 [24] = assay: Increase in ERK phosphorylation in human HCT116 cells cytoplasmic extract at 0.3125 to 2.5 ug/ml after 48 hrs by Western blot method; assay type: cell-based; summary of the method: as §4
[25] = Downregulation of HDAC1 expression in human HCT116 cells nuclear extract at >0.625 ug/ml after 48 hrs by Western blot method; assay type: functional, cell-based; conditions: HCT-116; summary of the method: as §4
HCT-116 [26] = assay: Antitumor activity against human HCT116 cells xenografted in BALB/c nude mouse assessed as inhibition of tumor volume at 20 mg/kg, ip administered every other day for 14 days; assay type: functional, organism-based
Summary of the method: (§5)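 HCT-116 cells implanted subcutaneously in the flanks of nude mice. Compound given intraperitoneally at 20 mg/kg every other day for 14 days; controls got vehicle. Tumour volume measured per animal at set time points, and tumours excised at study end; mean ± SD, n = 10 per group.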

HCT-116 [27] = assay: Antitumor activity against human HCT116 cells xenografted in BALB/c nude mouse assessed as inhibition of tumor weight at 20 mg/kg, ip administered every other day for 14 days; assay type: functional, organism-based; summary of the method: as §5

## C=C1C(=O)[C@@]23[C@H](O)C[C@@H]4C(C)(C)CCC[C@@]4(COC(C)=O)[C@@H]2[C@@H](O)C[C@@H]1[C@H]3O [FLEXICANLIN A]
[1]
  IC50: 7.3 µM
HCT-116 [2]
  Activity: Dose-dependent effect
[3]
  IC50: 10.5 µM
HT-29
  Activity: Dose-dependent effect
HCT-116 [4]
  Activity: Active
Mus musculus
  Activity: Non-Toxic

## C=C1C(=O)[C@]23[C@H](O)C[C@@H]4C(C)(C)CCC[C@]45CO[C@](O)(C[C@@H]1[C@H]2O)[C@@H]53 [PSEUDOIRRORATIN A]
[1]
  IC50: 4.9 µM
HCT-116 [2]
  Activity: Dose-dependent effect
HCT-116 [5]
  Activity: 5.3%
[3]
  IC50: 5.9 µM
HT-29
  Activity: Dose-dependent effect
HCT-116 [4]
  Activity: Active
HCT-116 [6]
  Activity: 8.5%
HCT-116 [7]
  Activity: 3.1%
HCT-116 [8]
  Activity: 10%
HCT-116 [9]
  Activity: 17%
HCT-116 [10]
  Activity: 11.1%
HCT-116 [11]
  Activity: 18.3%
HCT-116 [12]
  Activity: 27.8%
HCT-116 [13]
  Activity: 14.7%
HCT-116 [14]
  Activity: 26.2%
HCT-116 [15]
  Activity: 24.7%
HCT-116 [16]
  Activity: 21.1%
HCT-116 [17]
  Activity: 33.9%
HCT-116 [18]
  Activity: 30.2%
HCT-116 [19]
  Activity: 13.8%
HCT-116 [20]
  Activity: Dose-dependent effect
HCT-116 [21]
  Activity: Active
HCT-116 [22]
  Activity: Active
HCT-116 [23]
  Activity: Active
HCT-116 [24]
  Activity: Active
[25]
  Activity: Active
HCT-116 [26]
  Activity: Active
HCT-116 [27]
  Activity: Active
Mus musculus
  Activity: Non-Toxic
